Source: ChEMBL document CHEMBL1629431, “Synthesis and antitumor activity of some 2, 3-disubstituted quinazolin-4(3H)-ones and 4, 6- disubstituted- 1, 2, 3, 4-tetrahydroquinazolin-2H-ones” (2010)

Tests used:
Format in all cases: functional
[1] = system: SF-295; assay: Growth inhibition of human SF295 cells at 10 uM after 48 hrs by coulter counter method; settings: SF-295, 48 h, read-out: GI
Procedure, shortened: (§1)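 Single high-dose NCI 60-cell-line panel screen across nine tumor subpanels. Test solutions (0.2 mL) were added in duplicate to wells holding 1.8 mL of culture at 6 × 10⁴ cells/mL. Controls got PBS and DMSO at identical dilutions. Incubation was 48 h at 37 °C in humidified 5% CO₂. Cells were diluted 10-fold in saline, Coulter-counted and dilution-corrected. Results were expressed as percent growth inhibition versus control.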

[2] = system: CCRF-CEM; assay: Growth inhibition of human CCRF-CEM cells at 10 uM after 48 hrs by coulter counter method; settings: read-out: GI; procedure, shortened: as §1
[3] = system: HL-60(TB); assay: Growth inhibition of human HL-60(TB) cells at 10 uM after 48 hrs by coulter counter method; settings: HL-60, 48 h, read-out: GI
Procedure, shortened: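 Part of the NCI 60-cell-line single-high-dose panel. Cells were seeded at 6 × 10⁴ cells/mL with test solution in duplicate wells, alongside PBS/DMSO controls at identical dilutions. Plates were held 48 h at 37 °C in a humidified 5% CO₂ incubator. Cells were then diluted 10-fold in saline and counted by Coulter counter, with counts corrected for dilution. Results are percent growth of treated cells, reported as GI %.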

[4] = system: K562; assay: Growth inhibition of human K562 cells at 10 uM after 48 hrs by coulter counter method; settings: K562, 48 h, read-out: GI; procedure, shortened: as §1
[5] = system: MOLT-4; assay: Growth inhibition of human MOLT4 cells at 10 uM after 48 hrs by coulter counter method; settings: MOLT-4, 48 h, read-out: GI; procedure, shortened: as §1
[6] = system: SR; assay: Growth inhibition of human SR cells at 10 uM after 48 hrs by coulter counter method; settings: read-out: GI; procedure, shortened: as §1
[7] = system: A549; assay: Growth inhibition of human A549 cells at 10 uM after 48 hrs by coulter counter method; settings: A549, 48 h, read-out: GI; procedure, shortened: as §1
[8] = system: HOP-92; assay: Growth inhibition of human HOP92 cells at 10 uM after 48 hrs by coulter counter method; settings: HOP-92, 48 h, read-out: GI; procedure, shortened: as §1
[9] = system: NCI-H226; assay: Growth inhibition of human NCI-H226 cells at 10 uM after 48 hrs by coulter counter method; settings: NCI-H226, 48 h, read-out: GI; procedure, shortened: as §1
[10] = system: NCI-H23; assay: Growth inhibition of human NCI-H23 cells at 10 uM after 48 hrs by coulter counter method; settings: NCI-H23, 48 h, read-out: GI; procedure, shortened: as §1
[11] = system: NCI-H522; assay: Growth inhibition of human NCI-H522 cells at 10 uM after 48 hrs by coulter counter method; settings: NCI-H522, 48 h, read-out: GI; procedure, shortened: as §1
[12] = system: COLO 205; assay: Growth inhibition of human COLO205 cells at 10 uM after 48 hrs by coulter counter method; settings: COLO 205, 48 h, read-out: GI; procedure, shortened: as §1
[13] = system: HCT-116; assay: Growth inhibition of human HCT116 cells at 10 uM after 48 hrs by coulter counter method; settings: HCT-116, 48 h, read-out: GI; procedure, shortened: as §1
[14] = system: HT-29; assay: Growth inhibition of human HT-29 cells at 10 uM after 48 hrs by coulter counter method; settings: HT-29, 48 h, read-out: GI; procedure, shortened: as §1
[15] = system: KM12; assay: Growth inhibition of human KM12 cells at 10 uM after 48 hrs by coulter counter method; settings: KM12, 48 h, read-out: GI; procedure, shortened: as §1
[16] = system: SF-268; assay: Growth inhibition of human SF268 cells at 10 uM after 48 hrs by coulter counter method; settings: SF-268, 48 h, read-out: GI; procedure, shortened: as §1
[17] = system: SF-539; assay: Growth inhibition of human SF539 cells at 10 uM after 48 hrs by coulter counter method; settings: SF-539, 48 h, read-out: GI; procedure, shortened: as §1
[18] = system: SNB-75; assay: Growth inhibition of human SNB75 cells at 10 uM after 48 hrs by coulter counter method; settings: SNB-75, 48 h, read-out: GI; procedure, shortened: as §1
[19] = system: U-251; assay: Growth inhibition of human U251 cells at 10 uM after 48 hrs by coulter counter method; settings: U-251, 48 h, read-out: GI; procedure, shortened: as §1
[20] = system: M14; assay: Growth inhibition of human M14 cells at 10 uM after 48 hrs by coulter counter method; settings: M14, 48 h, read-out: GI; procedure, shortened: as §1
[21] = system: SK-MEL-2; assay: Growth inhibition of human SK-MEL-2 cells at 10 uM after 48 hrs by coulter counter method; settings: SK-MEL-2, 48 h, read-out: GI; procedure, shortened: as §1
[22] = system: SK-MEL-28; assay: Growth inhibition of human SK-MEL-28 cells at 10 uM after 48 hrs by coulter counter method; settings: SK-MEL-28, 48 h, read-out: GI; procedure, shortened: as §1
[23] = system: UACC-62; assay: Growth inhibition of human UACC62 cells at 10 uM after 48 hrs by coulter counter method; settings: UACC-62, 48 h, read-out: GI; procedure, shortened: as §1
[24] = system: IGROV-1; assay: Growth inhibition of human IGROV1 cells at 10 uM after 48 hrs by coulter counter method; settings: IGROV-1, 48 h, read-out: GI; procedure, shortened: as §1
[25] = system: OVCAR-4; assay: Growth inhibition of human OVCAR4 cells at 10 uM after 48 hrs by coulter counter method; settings: OVCAR-4, 48 h, read-out: GI; procedure, shortened: as §1
[26] = system: OVCAR-8; assay: Growth inhibition of human OVCAR8 cells at 10 uM after 48 hrs by coulter counter method; settings: OVCAR-8, 48 h, read-out: GI; procedure, shortened: as §1
[27] = system: SK-OV-3; assay: Growth inhibition of human SKOV3 cells at 10 uM after 48 hrs by coulter counter method; settings: SK-OV-3, 48 h, read-out: GI; procedure, shortened: as §1
[28] = system: 786-0; assay: Growth inhibition of human 786-0 cells at 10 uM after 48 hrs by coulter counter method; settings: 786-0, 48 h, read-out: GI; procedure, shortened: as §1
[29] = system: CAKI-1; assay: Growth inhibition of human Caki1 cells at 10 uM after 48 hrs by coulter counter method; settings: CAKI-1, 48 h, read-out: GI; procedure, shortened: as §1
[30] = system: SN12C; assay: Growth inhibition of human SN12C cells at 10 uM after 48 hrs by coulter counter method; settings: read-out: GI; procedure, shortened: as §1
[31] = system: UO-31; assay: Growth inhibition of human UO31 cells at 10 uM after 48 hrs by coulter counter method; settings: UO-31, 48 h, read-out: GI; procedure, shortened: as §1
[32] = system: PC-3; assay: Growth inhibition of human PC3 cells at 10 uM after 48 hrs by coulter counter method; settings: PC-3, 48 h, read-out: GI; procedure, shortened: as §1
[33] = system: MCF7; assay: Growth inhibition of human MCF7 cells at 10 uM after 48 hrs by coulter counter method; settings: MCF7, 48 h, read-out: GI; procedure, shortened: as §1
[34] = system: MDA-MB-231; assay: Growth inhibition of human MDA-MB-231 cells at 10 uM after 48 hrs by coulter counter method; settings: MDA-MB-231, 48 h, read-out: GI; procedure, shortened: as §1
[35] = Growth inhibition of human Hs 578T cells at 10 uM after 48 hrs by coulter counter method; settings: read-out: GI; procedure, shortened: as §1
[36] = system: BT-549; assay: Growth inhibition of human BT549 cells at 10 uM after 48 hrs by coulter counter method; settings: BT-549, 48 h, read-out: GI; procedure, shortened: as §1
[37] = system: T47D; assay: Growth inhibition of human T47D cells at 10 uM after 48 hrs by coulter counter method; settings: read-out: GI; procedure, shortened: as §1
[38] = system: MDA-MB-468; assay: Growth inhibition of human MDA-MB-468 cells at 10 uM after 48 hrs by coulter counter method; settings: MDA-MB-468, 48 h, read-out: GI; procedure, shortened: as §1

SMILES	inhibition of growth at 10 µM [1] [%]	inhibition of growth at 10 µM [2] [%]	inhibition of growth at 10 µM [3] [%]	inhibition of growth at 10 µM [4] [%]	inhibition of growth at 10 µM [5] [%]	inhibition of growth at 10 µM [6] [%]	inhibition of growth at 10 µM [7] [%]	inhibition of growth at 10 µM [8] [%]	inhibition of growth at 10 µM [9] [%]	inhibition of growth at 10 µM [10] [%]	inhibition of growth at 10 µM [11] [%]	inhibition of growth at 10 µM [12] [%]	inhibition of growth at 10 µM [13] [%]	inhibition of growth at 10 µM [14] [%]	inhibition of growth at 10 µM [15] [%]	inhibition of growth at 10 µM [16] [%]	inhibition of growth at 10 µM [17] [%]	inhibition of growth at 10 µM [18] [%]	inhibition of growth at 10 µM [19] [%]	inhibition of growth at 10 µM [20] [%]	other results
COc1ccc(-n2c(Nc3cc(O)[nH]c(=O)n3)nc3ccccc3c2=O)cc1	80.8	–	–	–	–	–	–	–	–	–	–	–	–	–	–	–	–	–	–	–	–
CCn1c(Nc2cc(O)nc(S)n2)nc2ccccc2c1=O	59.9	–	–	–	–	–	–	–	–	–	–	–	–	–	–	–	–	–	–	–	–
O=C1Nc2ccc(C(=O)Nc3ccccn3)cc2C(c2ccc(Cl)cc2)N1 (stereo unspecified)	–	30	30	30	33.9	30	30	30	30	30.4	30	30	39.8	37.4	30	30	30	30	30	30	inhibition of growth at 10 µM [21]: 30%; inhibition of growth at 10 µM [22]: 30%; inhibition of growth at 10 µM [23]: 30%; inhibition of growth at 10 µM [24]: 30%; inhibition of growth at 10 µM [25]: 30%; inhibition of growth at 10 µM [26]: 30%; inhibition of growth at 10 µM [27]: 30%; inhibition of growth at 10 µM [28]: 30%; inhibition of growth at 10 µM [29]: 30%; inhibition of growth at 10 µM [30]: 30%; inhibition of growth at 10 µM [31]: 41.8%; inhibition of growth at 10 µM [32]: 32.9%; inhibition of growth at 10 µM [33]: 39.2%; inhibition of growth at 10 µM [34]: 30%; inhibition of growth at 10 µM [35]: 30%; inhibition of growth at 10 µM [36]: 31.8%; inhibition of growth at 10 µM [37]: 44.9%; inhibition of growth at 10 µM [38]: 30%
COc1ccc(-n2c(Nc3ccc(S(N)(=O)=O)cc3)nc3ccccc3c2=O)cc1	–	30	30	47.1	30	30	30	30	30	30	30	30	36.7	30	30	30	30	30	30	30	inhibition of growth at 10 µM [21]: 30%; inhibition of growth at 10 µM [22]: 30%; inhibition of growth at 10 µM [23]: 30%; inhibition of growth at 10 µM [24]: 30%; inhibition of growth at 10 µM [25]: 30%; inhibition of growth at 10 µM [26]: 30%; inhibition of growth at 10 µM [27]: 30%; inhibition of growth at 10 µM [28]: 30%; inhibition of growth at 10 µM [29]: 30%; inhibition of growth at 10 µM [30]: 30%; inhibition of growth at 10 µM [31]: 30%; inhibition of growth at 10 µM [32]: 30%; inhibition of growth at 10 µM [33]: 30%; inhibition of growth at 10 µM [34]: 30%; inhibition of growth at 10 µM [35]: 30%; inhibition of growth at 10 µM [36]: 30%; inhibition of growth at 10 µM [37]: 30%; inhibition of growth at 10 µM [38]: 37.5%
